According to ChEMBL document CHEMBL2029271, “Design and synthesis of cannabinoid receptor 1 antagonists for peripheral selectivity” (J Med Chem, 2012):

Key:
Plasma = test: Metabolic stability in human plasma assessed as compound remaining at 10 uM preincubated for 5 mins measured after 60 mins; assay type: ADME, cell-free; details: 1 h
In short: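 Human plasma, 1 ml per sample at 37°C, 5 min pre-incubation, then compound at 10 μM final, sampled at 0, 30 and 60 min. Reactions stopped with acetonitrile; LC-MS/MS (MRM) quantitation with standards in blank matrix; % parent remaining at 60 min.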

[1] = Metabolic stability in human hepatic S9 fraction assessed as compound remaining at 10 uM after 120 mins; assay type: ADME, Liver; details: s9, 2 h
In short: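 Human hepatic S9 (1 mg/ml) with 10 μM final compound in 50 mM potassium phosphate pH 7.4, 3 mM MgCl2, NADPH regenerating system (NADP 1 mM, glucose-6-phosphate 5 mM, G6PDH 1 unit/ml). Triplicates sampled at 0, 15, 30, 60, 120 min; stopped with 3 volumes acetonitrile; LC-MS/MS (MRM) against matrix standard curves; % parent remaining at 120 min.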

Cannabinoid receptor 2 = Cannabinoid receptor 2 (Homo sapiens, UniProt P34972); test: Displacement of [3H]CP55940 from CB2 receptor expressed in CHO-K1 cells; assay type: cell-based
Cannabinoid receptor 1 [2] = target: T1, Cannabinoid receptor 1 (Homo sapiens, UniProt P21554); details: CHO-K1
Cannabinoid receptor 1 [3] = target: T1, Cannabinoid receptor 1; test: biochemical; assay type: cell-based, CHO-K1
MDCK = test: Permeability from apical to basal side of MDCK cells expressing human mdr1 gene; assay type: ADME, cell-based, Canis lupus familiaris; details: dog
In short: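 MDCK-mdr1 cells grown 4 days to confluence on Transwell-type filters in DMEM/F12 with 10% FBS and antibiotics. Compound added apically at 3.16 μM in HBSS with 25 mM D-glucose, HEPES-buffered to pH 7.4; 1 hr at 37°C. Apical and basal samples collected and analysed by LC-MS/MS (MRM).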

Homo sapiens = species on record: Homo sapiens; test: Selectivity ratio of Ki for CB2 receptor to Ki for human CB1 receptor
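Throughout, for Ke: antagonism measured as blockade of CP55940-evoked intracellular Ca2+ rise, read fluorometrically, in cells additionally carrying Galphaq16.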

Cannabinoid receptor 2, sequence (P34972 whole entry): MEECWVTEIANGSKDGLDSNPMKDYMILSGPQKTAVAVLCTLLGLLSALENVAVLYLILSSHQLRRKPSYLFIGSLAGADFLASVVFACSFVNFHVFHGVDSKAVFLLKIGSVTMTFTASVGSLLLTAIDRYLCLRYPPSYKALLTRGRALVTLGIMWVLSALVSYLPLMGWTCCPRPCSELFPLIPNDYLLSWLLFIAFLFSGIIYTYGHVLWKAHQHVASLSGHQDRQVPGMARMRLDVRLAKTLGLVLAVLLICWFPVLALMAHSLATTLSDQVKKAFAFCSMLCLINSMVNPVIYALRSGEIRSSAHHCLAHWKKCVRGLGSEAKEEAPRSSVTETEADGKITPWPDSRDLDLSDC
T1 sequence (P21554 whole entry): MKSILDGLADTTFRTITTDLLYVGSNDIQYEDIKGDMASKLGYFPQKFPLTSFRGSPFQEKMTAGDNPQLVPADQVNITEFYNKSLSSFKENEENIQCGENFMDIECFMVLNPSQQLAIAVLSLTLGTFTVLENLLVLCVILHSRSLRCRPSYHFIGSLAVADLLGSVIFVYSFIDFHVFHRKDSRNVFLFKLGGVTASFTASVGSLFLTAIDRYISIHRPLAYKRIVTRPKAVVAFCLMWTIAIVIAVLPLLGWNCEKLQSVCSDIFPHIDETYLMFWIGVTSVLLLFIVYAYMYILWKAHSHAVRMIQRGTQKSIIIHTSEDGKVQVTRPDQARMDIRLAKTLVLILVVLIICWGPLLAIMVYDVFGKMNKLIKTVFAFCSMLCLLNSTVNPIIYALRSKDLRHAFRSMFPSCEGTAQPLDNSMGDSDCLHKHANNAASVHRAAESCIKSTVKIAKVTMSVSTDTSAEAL

Compound	Stability (Plasma)	Stability [1]	Ki (Cannabinoid receptor 2)	Ke (Cannabinoid receptor 1 [2])	Ki (Cannabinoid receptor 1 [3])	permeability (MDCK)	Ratio Ki (Homo sapiens)
Cc1c(C(=O)NCC2CCC(CNS(C)(=O)=O)CC2)nn(-c2ccc(Cl)cc2Cl)c1-c1ccc(Cl)cc1 (configuration not stated)	> 90%	37%					
Cc1c(C(=O)N[C@@H]2CCCN(S(C)(=O)=O)C2)nn(-c2ccc(Cl)cc2Cl)c1-c1ccc(Cl)cc1			1250 nM	7 nM	11.8 nM	< 1%	106
CCNC(=O)NCC1CCC(CNC(=O)c2nn(-c3ccc(Cl)cc3Cl)c(-c3ccc(Cl)cc3)c2C)CC1 (configuration not stated)				135 nM			
Cc1c(C(=O)NCC2CCC(CNS(N)(=O)=O)CC2)nn(-c2ccc(Cl)cc2Cl)c1-c1ccc(Cl)cc1 (configuration not stated)	> 90%	62%					
Cc1c(C(=O)NCC2CCC(CNC(=O)NC(C)(C)C)CC2)nn(-c2ccc(Cl)cc2Cl)c1-c1ccc(Cl)cc1 (configuration not stated)				150 nM			
Cc1c(C(=O)N[C@@H]2CCCNC2)nn(-c2ccc(Cl)cc2Cl)c1-c1ccc(Cl)cc1				1170 nM			
Cc1c(C(=O)N2CCC(NS(C)(=O)=O)(c3ccccc3)CC2)nn(-c2ccc(Cl)cc2Cl)c1-c1ccc(Cl)cc1				3.5 nM		3%	5.6
Cc1c(C(=O)NN2CCCCC2)nn(-c2ccc(Cl)cc2Cl)c1-c1ccc(Cl)cc1 [RIMONABANT]	> 90%	47%					
CCCCNC(=O)NC1(c2ccccc2)CCN(C(=O)c2nn(-c3ccc(Cl)cc3Cl)c(-c3ccc(Cl)cc3)c2C)CC1				0.4 nM		< 1%	178
Cc1c(C(=O)N[C@@H]2CCCN(C(=O)NC(C)C)C2)nn(-c2ccc(Cl)cc2Cl)c1-c1ccc(Cl)cc1			4130 nM	31.3 nM	97 nM		43
CCNC(=O)N1CCC[C@@H](NC(=O)c2nn(-c3ccc(Cl)cc3Cl)c(-c3ccc(Cl)cc3)c2C)C1				171 nM			
Cc1c(C(=O)N2CCC(NC(=O)NC3CCCCC3)(c3ccccc3)CC2)nn(-c2ccc(Cl)cc2Cl)c1-c1ccc(Cl)cc1			20000 nM	12 nM			25
Cc1c(C(=O)N2CCC(C(=O)O)(c3ccccc3)CC2)nn(-c2ccc(Cl)cc2Cl)c1-c1ccc(Cl)cc1				1170 nM			
Cc1c(C(=O)N[C@H]2CCCNC2)nn(-c2ccc(Cl)cc2Cl)c1-c1ccc(Cl)cc1				1880 nM			
Cc1c(C(=O)N2CCC(NC(=O)Nc3ccc(N(C)C)cc3)(c3ccccc3)CC2)nn(-c2ccc(Cl)cc2Cl)c1-c1ccc(Cl)cc1			16300 nM	264 nM	1490 nM		11
CCCNC(=O)N1CCC(NC(=O)c2nn(-c3ccc(Cl)cc3Cl)c(-c3ccc(Cl)cc3)c2C)CC1			8460 nM	66.5 nM	184 nM		46
CC(=O)NC1(c2ccccc2)CCN(C(=O)c2nn(-c3ccc(Cl)cc3Cl)c(-c3ccc(Cl)cc3)c2C)CC1				201 nM			3.4
CC(=O)N1CCC[C@@H](NC(=O)c2nn(-c3ccc(Cl)cc3Cl)c(-c3ccc(Cl)cc3)c2C)C1				530 nM			
Cc1c(C(=O)NC2CCN(S(C)(=O)=O)CC2)nn(-c2ccc(Cl)cc2Cl)c1-c1ccc(Cl)cc1				269 nM			
CCNC1(C(N)=O)CCN(C(=O)c2nn(-c3ccc(Cl)cc3Cl)c(-c3ccc(Cl)cc3)c2C)CC1				91 nM			28.3
Cc1c(C(=O)N[C@H]2CCCN(C(=O)OC(C)(C)C)C2)nn(-c2ccc(Cl)cc2Cl)c1-c1ccc(Cl)cc1				842 nM			
CCCCNC(=O)NCC1CCC(CNC(=O)c2nn(-c3ccc(Cl)cc3Cl)c(-c3ccc(Cl)cc3)c2C)CC1 (configuration not stated)				274 nM			
Cc1c(C(=O)N2CCC(N)(c3ccccc3)CC2)nn(-c2ccc(Cl)cc2Cl)c1-c1ccc(Cl)cc1				485 nM			10.8
CCCNC(=O)NCC1CCC(CNC(=O)c2nn(-c3ccc(Cl)cc3Cl)c(-c3ccc(Cl)cc3)c2C)CC1 (configuration not stated)				486 nM			
CC(=O)N1CCC(NC(=O)c2nn(-c3ccc(Cl)cc3Cl)c(-c3ccc(Cl)cc3)c2C)CC1			2240 nM	195 nM	65.3 nM		34.2
Cc1c(C(=O)N[C@@H]2CCCN(C(=O)OC(C)(C)C)C2)nn(-c2ccc(Cl)cc2Cl)c1-c1ccc(Cl)cc1			6720 nM	52 nM	22.3 nM	< 1%	302
Cc1c(C(=O)N2CCC(NC(=O)Nc3ccc(F)cc3)(c3ccccc3)CC2)nn(-c2ccc(Cl)cc2Cl)c1-c1ccc(Cl)cc1			20000 nM	89 nM	614 nM		33

Compound	Stability (Plasma)	Stability [1]	Ki (Cannabinoid receptor 2)	Ke (Cannabinoid receptor 1 [2])	Ki (Cannabinoid receptor 1 [3])	permeability (MDCK)	Ratio Ki (Homo sapiens)
CCNC1(C(N)=O)CCN(c2ncnc3c2nc(-c2ccccc2Cl)n3-c2ccc(Cl)cc2)CC1 [OTENABANT]						90%	
CCOC(=O)N1CCC(NC(=O)c2nn(-c3ccc(Cl)cc3Cl)c(-c3ccc(Cl)cc3)c2C)CC1			3000 nM	3 nM	9.2 nM	< 1%	326
CCOC(=O)N1CCC[C@@H](NC(=O)c2nn(-c3ccc(Cl)cc3Cl)c(-c3ccc(Cl)cc3)c2C)C1			2510 nM	10.4 nM	17.5 nM	< 1%	143
CCNC(=O)NC1(c2ccccc2)CCN(C(=O)c2nn(-c3ccc(Cl)cc3Cl)c(-c3ccc(Cl)cc3)c2C)CC1				10.8 nM			12
Cc1c(C(=O)N2CCC(NC(=O)NC(C)C)(c3ccccc3)CC2)nn(-c2ccc(Cl)cc2Cl)c1-c1ccc(Cl)cc1				0.7 nM			364
Cc1c(C(=O)N[C@H]2CCCN(S(C)(=O)=O)C2)nn(-c2ccc(Cl)cc2Cl)c1-c1ccc(Cl)cc1			10900 nM	62 nM	77.9 nM	< 1%	140
CCCNC(=O)N1CCC[C@H](NC(=O)c2nn(-c3ccc(Cl)cc3Cl)c(-c3ccc(Cl)cc3)c2C)C1			7800 nM	70 nM	271 nM		29
Cc1c(C(=O)NC2CCNCC2)nn(-c2ccc(Cl)cc2Cl)c1-c1ccc(Cl)cc1				5120 nM			
CCCCNC(=O)N1CCC(NC(=O)c2nn(-c3ccc(Cl)cc3Cl)c(-c3ccc(Cl)cc3)c2C)CC1			8720 nM	78.1 nM	187 nM		47
Cc1c(C(=O)NC2CCN(S(N)(=O)=O)CC2)nn(-c2ccc(Cl)cc2Cl)c1-c1ccc(Cl)cc1				592 nM			
CCNC(=O)N1CCC(NC(=O)c2nn(-c3ccc(Cl)cc3Cl)c(-c3ccc(Cl)cc3)c2C)CC1			5690 nM	20.5 nM	165 nM		35
CCNC(=O)N1CCC[C@H](NC(=O)c2nn(-c3ccc(Cl)cc3Cl)c(-c3ccc(Cl)cc3)c2C)C1				280 nM			
CCCNC(=O)N1CCC[C@@H](NC(=O)c2nn(-c3ccc(Cl)cc3Cl)c(-c3ccc(Cl)cc3)c2C)C1			3090 nM	27 nM	134 nM		23
CCCCNC(=O)N1CCC[C@@H](NC(=O)c2nn(-c3ccc(Cl)cc3Cl)c(-c3ccc(Cl)cc3)c2C)C1			3030 nM	118 nM	125 nM		24
CCOC(=O)N1CCC[C@H](NC(=O)c2nn(-c3ccc(Cl)cc3Cl)c(-c3ccc(Cl)cc3)c2C)C1			5420 nM	75 nM	65.5 nM	< 1%	83
CC(=O)N1CCC[C@H](NC(=O)c2nn(-c3ccc(Cl)cc3Cl)c(-c3ccc(Cl)cc3)c2C)C1			4350 nM	86 nM	39.1 nM	14%	111
Cc1c(C(=O)NC2CCN(C(N)=O)CC2)nn(-c2ccc(Cl)cc2Cl)c1-c1ccc(Cl)cc1				4100 nM			
CCCNC(=O)NC1(c2ccccc2)CCN(C(=O)c2nn(-c3ccc(Cl)cc3Cl)c(-c3ccc(Cl)cc3)c2C)CC1				0.4 nM			39
CCCCNC(=O)N1CCC[C@H](NC(=O)c2nn(-c3ccc(Cl)cc3Cl)c(-c3ccc(Cl)cc3)c2C)C1				230 nM			
Cc1c(C(=O)N[C@H]2CCCN(C(=O)NC(C)(C)C)C2)nn(-c2ccc(Cl)cc2Cl)c1-c1ccc(Cl)cc1				206 nM			
Cc1c(C(=O)NC2CCN(C(=O)NC(C)C)CC2)nn(-c2ccc(Cl)cc2Cl)c1-c1ccc(Cl)cc1			9790 nM	16.7 nM	86 nM	14%	114
Cc1c(C(=O)N[C@H]2CCCN(C(=O)NC(C)C)C2)nn(-c2ccc(Cl)cc2Cl)c1-c1ccc(Cl)cc1				265 nM			
Cc1c(C(=O)N2CCC(NC(=O)Nc3ccc(C#N)cc3)(c3ccccc3)CC2)nn(-c2ccc(Cl)cc2Cl)c1-c1ccc(Cl)cc1				> 10000 nM			
Cc1c(C(=O)N[C@@H]2CCCN(C(=O)NC(C)(C)C)C2)nn(-c2ccc(Cl)cc2Cl)c1-c1ccc(Cl)cc1				268 nM			
Cc1c(C(=O)NCC2CCC(CNC(=O)NC(C)C)CC2)nn(-c2ccc(Cl)cc2Cl)c1-c1ccc(Cl)cc1 (configuration not stated)				351 nM			
CCCCCCNC(=O)NC1(c2ccccc2)CCN(C(=O)c2nn(-c3ccc(Cl)cc3Cl)c(-c3ccc(Cl)cc3)c2C)CC1				0.5 nM		< 1%	62
